Laboratory results reported in ChEMBL document CHEMBL1125866, “Aldophosphamide acetal diacetate and structural analogues: synthesis and cytotoxicity studies” (J Med Chem, 1991).

Key:
[1] = test system: carboxylate esterase; test: Half-life in […] at pH 7.4(37 degrees C) in the presence of pig Liver Carboxylate Esterase; format: ADME, Sus scrofa; settings: pig liver carboxylate esterase in phosphate buffer
How it was run: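 Acetal at 100 μM in 0.05 M phosphate buffer, pH 7.4, at 37 °C with pig liver carboxylate esterase, 2 units per μmol substrate (1 unit hydrolyses 1.0 μmol ethyl butyrate/min at pH 8.0, 25 °C). Samples vortexed, centrifuged, supernatant analysed by C-18 HPLC, UV 220 nm. Half-life by least-squares regression, pseudo-first-order.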

[2] = Half-life in […] Phosphate buffer at pH 7.4(37 degrees C); format: ADME
How it was run: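 Acetal at 100 μM in 0.05 M phosphate buffer, pH 7.4, shaken at 37 °C without enzyme. Aliquots taken at intervals (typically 2–50 h) and parent drug measured by reverse-phase C-18 HPLC with UV detection at 220 nm. Half-life from linear least-squares regression of pseudo-first-order decay.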

[3] = test system: L1210; test: Concentration required to reduce the viability of L1210 cells by 50% after 1-h incubation at 37 degrees C; format: functional, cell-based; settings: Mus musculus, L1210, 1 h
How it was run: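 Exposed to at least seven drug concentrations (0.1–300 μM) for 1 h at 37 °C, washed, regrown drug-free 72 h. MTT reduction read at 570 nm. IC50 from concentration–viability plot, average of duplicates.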

SMILES	half-life [1] [s]	half-life [2] [h]	IC50 [3] [µM]
CCN(CC)P(=O)(OCCC(OC(C)=O)OC(C)=O)N(CCCl)CCCl (configuration not stated)	40	37	78
CC(=O)OC(CCOP(N)(=O)N(CCCl)CCCl)OC(C)=O (configuration not stated)	36	38	0.9
CC(=O)OC(CCOP(=O)(N(C)C)N(CCCl)CCCl)OC(C)=O (configuration not stated)	36	36	> 245
CC(=O)OC(CCOP(N)(=O)N(CCCl)CCCl)OC(C)=O.O=S(=O)(O)CCS (configuration not stated)	–	–	0.9
C=CC=O.O=S(=O)(O)CCS	–	–	168
O=P1(N(CCCl)CCCl)NC(OO)CCO1.O=S(=O)(O)CCS (configuration not stated)	–	–	90
CNP(=O)(OCCC(OC(C)=O)OC(C)=O)N(CCCl)CCCl (configuration not stated)	42	42	38
CCNP(=O)(OCCC(OC(C)=O)OC(C)=O)N(CCCl)CCCl (configuration not stated)	42	40	29
C=CC=O [ACROLEIN]	–	–	48
O=P1(N(CCCl)CCCl)NCCCO1 (configuration not stated) [CYCLOPHOSPHAMIDE ANHYDROUS]	–	–	> 300
O=S(=O)(O)CCS [MESNA]	–	–	> 200
O=P1(N(CCCl)CCCl)NC(OO)CCO1 (configuration not stated) [PERFOSFAMIDE]	–	–	90
